Sampled rows, rich in hits. Any-hit rate of the full collection: about 2.8%.
HEK293 NFkB inh: lowers PMA/ionomycin-induced NF-kB signal in HEK293 cells | HEK-293 NF-kB luciferase reporter, luminescence | inhibition, % at 3 µM | 62,000 tested, 0.21% active | AID 465;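 active = inhibition above the mean of all tested compounds plus 3 SD, cut at about 40% in these data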;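 note: 0% = stimulated DMSO wells and 100% = 10 µM reference inhibitor 5653914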
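Timing: 1 h pretreatment, 16 h stimulation, 37 °C; system: HEK-293 cells with stable firefly luciferase reporter driven by four HIV NF-kB elements; doses: 3 µM once, 0.30% DMSO; measured by: luciferase luminescence; control set: DMSO and 10 µM reference inhibitor; repeats: single test; reagent: PMA plus ionomycin mix as NF-kB-activating stimulus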
Jurkat viability: cytotoxic compounds reducing Jurkat cell viability | Jurkat E6.1 viability, ATP luminescence, 48 h | inhibition, % at 4 µM | 56,000 tested, 1.2% active;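 active = inhibition above the mean inhibition of all tested compounds plus 3 SD, cut at about 28% in these data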
MT1-MMP txn act: activates MT1-MMP transcription; HT1080 MT1-MMP promoter luciferase reporter, luminescence, overnight; active compounds read high; activation factor at 10 µM; 86,000 tested, 0.16% active;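 active = activation factor of at least 2 for MT1-MMP transcription at 10 µM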
SF1 activator: activates the human nuclear receptor SF-1; CHO-K1 Gal4-SF-1 LBD luciferase reporter; % increase over DMSO SF-1-specific signal; activation, % at 10 µM; AID 522; 65,000 tested, 1.9% active;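 active = activation above the mean activation of all tested compounds plus 3 SD, cut at about 50% in these data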
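Test system: CHO-K1 cells with Gal4–hSF-1 LBD chimera plus Gal4-driven luciferase; Input: 4,000 cells/well; Compound: 10 µM only; Times: 20 h compound treatment, 37 °C; Measured by: steady-glow luciferase luminescence, read after 15 min reagent incubation; Measure: percent activation versus DMSO; Control set: DMSO and mock-transfected background; Replicates: one test per compound.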
RORa activator: RORA (human) activation; CHO-K1 Gal4-RORA LBD luciferase reporter, luminescence; percent increase over mock-subtracted basal signal; activation, % at 10 µM; 65,000 tested, 1.5% active; AID 560;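 active = activation above the mean of all tested compounds plus 3 SD, cut at about 49% in these data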;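 note: 0% = DMSO-treated RORA cells and 100% = added signal equal to DMSO minus mock-transfected cells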
Target sequence (P35398 whole entry, looked up, the tested form may be a part): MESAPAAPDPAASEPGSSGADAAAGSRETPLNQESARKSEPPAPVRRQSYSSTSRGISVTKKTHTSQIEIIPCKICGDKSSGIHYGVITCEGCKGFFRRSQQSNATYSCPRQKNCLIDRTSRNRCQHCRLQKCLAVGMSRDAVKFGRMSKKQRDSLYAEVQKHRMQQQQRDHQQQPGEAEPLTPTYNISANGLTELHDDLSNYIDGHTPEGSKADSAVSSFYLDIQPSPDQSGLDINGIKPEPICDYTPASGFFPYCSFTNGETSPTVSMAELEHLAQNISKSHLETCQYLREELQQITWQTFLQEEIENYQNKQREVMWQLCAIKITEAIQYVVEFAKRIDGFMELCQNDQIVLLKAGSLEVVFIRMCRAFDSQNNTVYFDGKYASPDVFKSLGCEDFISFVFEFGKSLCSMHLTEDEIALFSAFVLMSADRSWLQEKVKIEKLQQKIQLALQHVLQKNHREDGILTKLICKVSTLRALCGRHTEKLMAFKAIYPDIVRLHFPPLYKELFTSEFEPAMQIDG
The depositor's hits bear a star; . = no result shown.

SMILES | HEK293 NFkB inh | Jurkat viability | MT1-MMP txn act | SF1 activator | RORa activator
O=C(NC1=NCCS1)C1COc2ccccc2O1 (centres undefined) | 58* | 7 | 0 | -66 | -72
c1ccc(-n2cnnc2SCc2cn3ccsc3n2)cc1 | 18 | -1 | 1.1 | -6 | -20
Cc1ccccc1NC(=O)CCN1CCCCCC1 | 0 | 3 | 1.1 | 17 | 1
COc1ccc2c(c1)Cc1sc(NC(C)=O)nc1-2 | -30 | -2 | 1.4 | 77* | 42
CCCc1cc2c(=O)c(-c3ccccn3)coc2cc1OC | -14 | 1 | 1.6 | 76* | 54*
Cc1ccc(C)c(S(=O)(=O)Nc2ccc3scnc3c2)c1 | 8 | 92* | 1.1 | 26 | 20
CCOC(=O)N1CCN(CC(=O)Nc2c(C(=O)OC)[nH]c3ccc(Cl)cc23)CC1 | 28 | 31* | 1.1 | -8 | 4
Fc1cccc(CSc2nc3ccncc3[nH]2)c1 | -13 | 1 | 1.3 | 51* | 25
COc1ccc(-c2noc(CCC(=O)Nc3cccc(C)c3)n2)cc1 | 12 | 5 | 1 | -7 | -27
Cc1cccc(OCCn2c(=O)sc3ccccc32)c1 | . | . | 1.7 | . | .
CCOC(=O)CSc1nc(-c2ccncc2)ccc1C#N | . | . | 1.1 | 80* | 16
CC(=O)c1c(C)[nH]c(C(=O)N2CCc3ccccc32)c1C | 16 | -3 | 1.2 | -14 | 12
Cc1ccc2nc3ccc(N4CCCC4)nn3c(=O)c2c1 | -21 | 8 | 1.4 | 46 | 54*
Cc1ccc(-c2noc(CSc3nnc(Cc4ccccc4)n3-c3cccc(C)c3)n2)cc1 | . | . | 1.1 | . | .
CCOc1cc(C#N)c(NC(=O)c2cccnc2)cc1OCC | 35 | 72* | . | 17 | 34
CN1CCN(S(=O)(=O)c2ccc(Cc3ccc(S(=O)(=O)N4CCN(C)CC4)cc3)cc2)CC1 | 8 | 3 | 1.2 | -2 | -2
COc1cc(NC(=O)c2ccc3c(c2)OCO3)ccc1NC(=O)C(C)C | 21 | 98* | 1.1 | -27 | -7
Cc1nnc(NC(=O)C2COc3ccccc3O2)s1 (centres undefined) | -18 | -1 | 1.6 | 52* | 18
N#Cc1c(NC(=O)c2ccccc2)sc2c1CCCCC2 | . | . | 0.7 | . | .
Cc1cc(NC(=O)c2cnc3ccccn3c2=O)no1 | -27 | -6 | 1.4 | 44 | 45
CC(=O)C1C(c2ccc(F)c(F)c2)NC(=O)NC1(O)C(F)(F)F (centres undefined) | 0 | -14 | 1.1 | 2 | 26
CCOC(=O)CC(=O)CSc1nc(-c2cccnc2)ccc1C#N | -1 | 0 | 1.1 | 27 | 22
Fc1ccc(-c2nnc(-c3ccc(Cl)cc3)o2)cc1 | -3 | 1 | 1.1 | 38 | 56*
CCOC(=O)CSc1nc(-c2ccc3c(c2)OCO3)ccc1C#N | . | . | 1.7 | 64* | 7
CCOc1ccc(-c2noc(-c3ccncc3)n2)cc1OCC | 6 | -6 | 1.1 | 18 | -10
SMILES | HEK293 NFkB inh | Jurkat viability | MT1-MMP txn act | SF1 activator | RORa activator
CSc1cccc(NC(=O)CN(c2cccc(C)c2)S(C)(=O)=O)c1 | . | . | 1.3 | . | .
Cc1sc(NC(=O)c2cccs2)nc1-c1ccccc1 | -6 | 9 | 1.2 | 46 | 17
CC1(C)Cc2c(C#N)c(N3CCN(C(=O)c4ccccc4)CC3)nc(-c3ccco3)c2CS1 | . | . | 1 | -4 | -25
Cn1c(C(=O)NCC2CCCO2)cc2c(=O)[nH]c3ccccc3c21 (centres undefined) | 17 | 8 | 1.7 | -3 | 16
CS(=O)(=O)c1sc2nc(-c3cccs3)cc(-c3ccccc3)c2c1N | 15 | 6 | 2.2* | 4 | -3
N#CCCCN1C(=O)C(O)(CC(=O)c2ccc3c(c2)OCCO3)c2ccccc21 (centres undefined) | 11 | -4 | 1.1 | -14 | -11
CSCCC(NC(=O)c1ccc(C)o1)C(=O)O (centres undefined) | 16 | 7 | 1.3 | 15 | -6
CCOC(=O)c1snc(C(=O)NC2CCCCC2)c1N | -28 | 6 | 1.5 | 106* | 57*
COc1ccc2nc(NCCO)[nH]c2c1 | 6 | -2 | 1.1 | -1 | 9
Cc1cc(C(=O)OCC(=O)NC2CCS(=O)(=O)C2)c(C)n1-c1ccccc1 (centres undefined) | 14 | 16 | 1 | -14 | 23
COc1cccc2cc(-c3cn4cccc(C)c4n3)c(=O)oc12 | -20 | -3 | 1.4 | 53* | 24
COc1ccc(NC2CC(=O)N(C(C)C)C2=O)cc1 (centres undefined) | -14 | -1 | 1.3 | 50* | 10
CCOc1cccc2cc(C(=O)N3CCN(C/C=C/c4ccccc4)CC3)c(=O)oc12 | 18 | 14 | 1.3 | 10 | -12
Cc1cccc(OCCn2c(=O)n(C)c3ccccc32)c1 | -22 | 3 | 1.4 | 81* | 67*
COc1ccc(-c2nc(-c3ccc(NC(=O)c4ccc(Br)o4)cc3)no2)cc1OC | -11 | -4 | 1.6 | 31 | -8
CS(=O)(=O)N(CC(=O)N1CCN(Cc2ccc3c(c2)OCO3)CC1)Cc1ccc(Cl)cc1 | . | . | 1.1 | . | .
COc1ccc(-n2ncc3c(NCC4CCCO4)ncnc32)cc1 (centres undefined) | . | . | 1.5 | . | .
N#Cc1c(N)nc(SCc2ccccn2)c(C#N)c1-c1cccs1 | . | . | 1.2 | -11 | -13
O=c1[nH]cnc2cc(-c3ccccc3)sc12 | . | . | 1.4 | 56* | 18
Cc1occc1C(=O)Nc1cccc2ccccc12 | -42 | -3 | 0.8 | 74* | 28
COc1ccc(-c2cc(-c3ccccc3O)[nH]n2)cc1 | . | . | 2.5* | . | .
O=C(Nc1ccc2c(c1)oc1ccccc12)c1cccnc1 | -22 | 0 | 1.6 | 55* | 38
COc1ccc(Cl)cc1S(=O)(=O)n1cnc2ccccc21 | 15 | 53* | 1 | 32 | -2
CC(C)(C)c1ccc(OCCn2ccccc2=O)cc1 | -30 | 13 | 1.9 | 67* | 39
CCOc1ccc2cc(C#N)c(SCC(=O)N3CCC(C)CC3)nc2c1 | 0 | -4 | 1.1 | -2 | 2
SMILES | HEK293 NFkB inh | Jurkat viability | MT1-MMP txn act | SF1 activator | RORa activator
CC1CCN(c2ccc(NC(=O)c3cccnc3)cc2)CC1 | -13 | 4 | 1.4 | 59* | 48
COc1ccc2nc(NC(=O)c3cc(C)oc3C)sc2c1 | . | . | 1.4 | . | .
CSc1ccc(-c2nnn(Cc3ccccn3)n2)cc1 | -14 | 2 | 2* | 57* | 56*
CCC1C(=O)n2nc(-c3ccccc3)cc2N=C1C (centres undefined) | -44 | -8 | 1.7 | 91* | 36
CC(=O)Nc1ccc(C(=O)Nc2ccc3c(c2)OCO3)cc1 | 0 | -5 | 1.2 | 31 | 29
c1ccc(-c2ccccn2)nc1 | . | . | 1.2 | . | .
O=C(c1ccco1)N1CCN(S(=O)(=O)c2ccc3c(c2)CCN3C(=O)C2CC2)CC1 | 5 | -2 | 1.1 | 14 | -21
CC1CCCC(C)N1C(=O)c1cc(-c2ccc(Cl)c(Cl)c2)on1 (centres undefined) | -17 | -3 | 1.3 | 26 | 76*
COc1cccc(NC(=O)Cn2nnc(C(=O)Nc3ccccc3)c2N)c1 | 2 | . | 1.2 | 7 | 21
Cc1cc(C)cc(OCc2nc3ncc(Br)cc3[nH]2)c1 | . | . | 1.1 | . | .

Screening results from PubChem.
